Results taken from ChEMBL document CHEMBL4028886 (J Med Chem, 2017).
pIC50: −log10 of the molar value.

What was measured:
[1] = biological target: Sodium-dependent noradrenaline transporter (Homo sapiens, UniProt P23975); test: Inhibition of re-uptake of [3H]MPP+ at human NET expressed in HEK293 cells preincubated for 5 mins followed by […] addition measured after 3 min by liquid scintillation counting; type: cell-based; conditions: hek293
Procedure, shortened: (§1)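 HEK293 cells stably expressing human DAT or NET, seeded on PDL-coated plates 24 h before. Preincubated 5 min in Krebs–HEPES buffer pH 7.3 with compound at 0.001 μM to 1 mM (DMSO stock diluted in buffer). Substrate then added: 0.2 μM [3H]dopamine for DAT, 1 min; 0.05 μM [3H]MPP+ for NET, 3 min. Room temperature. Uptake stopped with ice-cold buffer. Cells lysed in 1% SDS and counted by scintillation. Unspecific uptake defined with 10 μM mazindol. IC50 by nonlinear regression.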

[2] = biological target: Sodium-dependent serotonin transporter (Homo sapiens, UniProt P31645); test: Inhibition of re-uptake of [3H]-5-HT at human SERT expressed in HEK293 cells preincubated for 5 mins followed by [3H]-dopamine addition measured after 1 min by liquid scintillation counting; type: cell-based; conditions: hek293
Sequence of Sodium-dependent serotonin transporter (P31645 whole entry): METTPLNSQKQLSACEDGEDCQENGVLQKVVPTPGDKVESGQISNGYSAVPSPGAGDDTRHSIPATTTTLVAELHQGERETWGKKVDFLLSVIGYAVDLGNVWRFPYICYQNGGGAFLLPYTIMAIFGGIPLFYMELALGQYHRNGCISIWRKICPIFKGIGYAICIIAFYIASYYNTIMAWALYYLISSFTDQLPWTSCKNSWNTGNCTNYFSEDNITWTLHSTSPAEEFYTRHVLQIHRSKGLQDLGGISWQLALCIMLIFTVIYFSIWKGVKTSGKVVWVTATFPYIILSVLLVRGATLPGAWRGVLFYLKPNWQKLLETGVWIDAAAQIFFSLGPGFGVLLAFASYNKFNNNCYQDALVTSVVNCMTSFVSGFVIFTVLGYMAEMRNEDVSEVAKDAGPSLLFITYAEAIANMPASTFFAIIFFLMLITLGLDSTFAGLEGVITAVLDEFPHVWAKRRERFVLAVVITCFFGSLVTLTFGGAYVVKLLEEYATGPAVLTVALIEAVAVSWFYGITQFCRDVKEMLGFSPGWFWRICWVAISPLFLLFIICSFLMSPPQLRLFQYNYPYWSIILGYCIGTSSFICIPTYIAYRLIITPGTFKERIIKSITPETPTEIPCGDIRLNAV

[3] = biological target: Sodium-dependent dopamine transporter (Homo sapiens, UniProt Q01959); test: Inhibition of re-uptake of [3H]-dopamine at human DAT expressed in HEK293 cells preincubated for 5 mins followed by [3H]-dopamine addition measured after 1 min by liquid scintillation counting; type: cell-based; conditions: read-out: IC50; procedure, shortened: as §1
Sequence of Sodium-dependent dopamine transporter (Q01959 whole entry): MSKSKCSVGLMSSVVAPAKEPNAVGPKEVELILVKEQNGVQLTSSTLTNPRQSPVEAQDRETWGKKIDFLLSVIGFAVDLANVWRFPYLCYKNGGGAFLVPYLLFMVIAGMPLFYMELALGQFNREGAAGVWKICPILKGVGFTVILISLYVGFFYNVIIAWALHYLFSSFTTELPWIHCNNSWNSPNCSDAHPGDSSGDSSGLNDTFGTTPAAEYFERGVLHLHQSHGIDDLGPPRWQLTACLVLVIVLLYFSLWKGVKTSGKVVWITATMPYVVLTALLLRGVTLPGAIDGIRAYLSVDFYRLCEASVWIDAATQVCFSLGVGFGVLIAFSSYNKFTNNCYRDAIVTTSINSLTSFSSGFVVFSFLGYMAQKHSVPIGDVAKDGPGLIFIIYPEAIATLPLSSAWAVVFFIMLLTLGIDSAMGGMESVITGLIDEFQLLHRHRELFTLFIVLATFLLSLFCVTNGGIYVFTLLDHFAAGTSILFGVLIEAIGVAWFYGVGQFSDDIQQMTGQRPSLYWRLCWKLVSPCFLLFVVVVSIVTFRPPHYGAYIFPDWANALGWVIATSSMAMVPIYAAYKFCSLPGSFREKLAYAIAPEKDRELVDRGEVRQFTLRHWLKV

[4] = system: Rattus norvegicus; test: Neurotoxicity in Sprague-Dawley rat assessed as effect on total distance traveled at 10 mg/kg, ip administered 30 mins prior to test by open field test relative to control; type: toxicity, organism-based; conditions: in vivo, 0.5 h
Procedure, shortened: (§2)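 Male Sprague–Dawley rats, 10 per group, given 10 mg/kg ip daily for 10 days and 30 min before each test. DMSO vehicle group as control. Open field arena 100 × 100 cm with 40 cm walls. Animals video-tracked for 10 min.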

[5] = system: Rattus norvegicus; test: Neurotoxicity in Sprague-Dawley rat assessed as effect on resting time at 10 mg/kg, ip administered 30 mins prior to test by open field test relative to control; type: toxicity, organism-based; conditions: in vivo, 0.5 h; procedure, shortened: as §2
[6] = system: Rattus norvegicus; test: Neurotoxicity in Sprague-Dawley rat assessed as effect on local movements at 10 mg/kg, ip administered 30 mins prior to test by open field test relative to control; type: toxicity, organism-based; conditions: in vivo, 0.5 h; procedure, shortened: as §2
[7] = system: Rattus norvegicus; test: Neurotoxicity in Sprague-Dawley rat assessed as effect on large movements at 10 mg/kg, ip administered 30 mins prior to test by open field test relative to control; type: toxicity, organism-based; conditions: in vivo, 0.5 h; procedure, shortened: as §2
[8] = system: Rattus norvegicus; test: Neurotoxicity in Sprague-Dawley rat assessed as effect on average velocity at 10 mg/kg, ip administered 30 mins prior to test by open field test relative to control; type: toxicity, organism-based; conditions: in vivo, 0.5 h; procedure, shortened: as §2
[9] = system: Rattus norvegicus; test: Neurotoxicity in Sprague-Dawley rat assessed as effect on number of crossings of the center at 10 mg/kg, ip administered 30 mins prior to test by open field test relative to control; type: toxicity, organism-based; conditions: in vivo, 0.5 h; procedure, shortened: as §2
[10] = system: Rattus norvegicus; test: Neurotoxicity in Sprague-Dawley rat assessed as effect on frequency of spontaneous changes of direction at 10 mg/kg, ip administered 30 mins prior to test by open field test; type: toxicity, organism-based; conditions: in vivo, 0.5 h; procedure, shortened: as §2
[11] = system: Rattus norvegicus; test: Neurotoxicity in Sprague-Dawley rat assessed as effect on time spent in the left open arm at 10 mg/kg, ip administered 30 mins prior to test by elevated plus maze test relative to control; type: toxicity, organism-based; conditions: in vivo, 0.5 h
Procedure, shortened: (§3)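 Male Sprague–Dawley rats, 10 per group, dosed 10 mg/kg ip daily for 10 days and 30 min before testing. DMSO vehicle controls. Elevated plus maze, rats placed centrally and video-tracked. Recorded: time in closed and open arms, arm entries, path length.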

[12] = system: Rattus norvegicus; test: Neurotoxicity in Sprague-Dawley rat assessed as effect on time spent in the left closed arm at 10 mg/kg, ip administered 30 mins prior to test by elevated plus maze test relative to control; type: toxicity, organism-based; conditions: in vivo, 0.5 h; procedure, shortened: as §3
[13] = system: Rattus norvegicus; test: Neurotoxicity in Sprague-Dawley rat assessed as effect on total distance traveled at 10 mg/kg, ip administered 30 mins prior to test by elevated plus maze test relative to control; type: toxicity, organism-based; conditions: in vivo, 0.5 h; procedure, shortened: as §3
[14] = system: Rattus norvegicus; test: Neurotoxicity in Sprague-Dawley rat assessed as effect on distance traveled in open arms at 10 mg/kg, ip administered 30 mins prior to test by elevated plus maze test relative to control; type: toxicity, organism-based; conditions: in vivo, 0.5 h; procedure, shortened: as §3
[15] = system: Rattus norvegicus; test: Neurotoxicity in Sprague-Dawley rat assessed as effect on distance traveled in closed arms at 10 mg/kg, ip administered 30 mins prior to test by elevated plus maze test relative to control; type: toxicity, organism-based; conditions: in vivo, 0.5 h; procedure, shortened: as §3
[16] = system: Rattus norvegicus; test: Neurotoxicity in Sprague-Dawley rat assessed as effect on time spent in open arm at 10 mg/kg, ip administered 30 mins prior to test by elevated plus maze test relative to control; type: toxicity, organism-based; conditions: in vivo, 0.5 h; procedure, shortened: as §3
[17] = system: Rattus norvegicus; test: Neurotoxicity in Sprague-Dawley rat assessed as effect on time spent in closed arm at 10 mg/kg, ip administered 30 mins prior to test by elevated plus maze test relative to control; type: toxicity, organism-based; conditions: in vivo, 0.5 h; procedure, shortened: as §3
[18] = system: Rattus norvegicus; test: Neurotoxicity in Sprague-Dawley rat assessed as effect on resting time at 10 mg/kg, ip administered 30 mins prior to test by elevated plus maze test relative to control; type: toxicity, organism-based; conditions: in vivo, 0.5 h; procedure, shortened: as §3
[19] = system: Rattus norvegicus; test: Neurotoxicity in Sprague-Dawley rat assessed as effect on immobility time at 10 mg/kg, ip administered 30 mins prior to test by forced swim test relative to control; type: toxicity, organism-based; conditions: in vivo, 0.5 h
Procedure, shortened: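 Male Sprague–Dawley rats, 10 per group, dosed 10 mg/kg ip daily for 10 days and 30 min before testing. DMSO vehicle controls. Forced swim in a cylinder 18 cm diameter with 23 cm water at 25 °C. 15 min pretest, then a 5 min test 24 h later. Immobility duration scored over the 5 min.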

[20] = system: Rattus norvegicus; test: Neurotoxicity in Sprague-Dawley rat assessed as body position score at 10 mg/kg, ip administered 30 mins prior to test (reference value: 1.8 +/- 0.4216); type: toxicity, organism-based; conditions: in vivo, 0.5 h
[21] = system: Rattus norvegicus; test: Neurotoxicity in Sprague-Dawley rat assessed as locomotor activity score at 10 mg/kg, ip administered 30 mins prior to test (reference value: 2.6 +/- 0.9661); type: toxicity, organism-based; conditions: in vivo, 0.5 h
[22] = system: Rattus norvegicus; test: Neurotoxicity in Sprague-Dawley rat assessed as transfer arousal score at 10 mg/kg, ip administered 30 mins prior to test (reference value: 3.1 +/- 0.3162); type: toxicity, organism-based; conditions: in vivo, 0.5 h
[23] = system: Rattus norvegicus; test: Neurotoxicity in Sprague-Dawley rat assessed as piloerection score at 10 mg/kg, ip administered 30 mins prior to test (reference value: 2.1 +/- 0.3162); type: toxicity, organism-based; conditions: in vivo, 0.5 h
[24] = system: Rattus norvegicus; test: Neurotoxicity in Sprague-Dawley rat assessed as limb rotation score at 10 mg/kg, ip administered 30 mins prior to test (reference value: 3.3 +/- 0.4830); type: toxicity, organism-based; conditions: in vivo, 0.5 h
[25] = system: Rattus norvegicus; test: Neurotoxicity in Sprague-Dawley rat assessed as tail elevation score at 10 mg/kg, ip administered 30 mins prior to test (reference value: 2.2 +/- 0.6325); type: toxicity, organism-based; conditions: in vivo, 0.5 h
[26] = system: Rattus norvegicus; test: Neurotoxicity in Sprague-Dawley rat assessed as finger approach score at 10 mg/kg, ip administered 30 mins prior to test (reference value: 1.4 +/- 1.350); type: toxicity, organism-based; conditions: in vivo, 0.5 h
[27] = system: Rattus norvegicus; test: Neurotoxicity in Sprague-Dawley rat assessed as toe pinch score at 10 mg/kg, ip administered 30 mins prior to test (reference value: 1.8 +/- 0.6325); type: toxicity, organism-based; conditions: in vivo, 0.5 h
[28] = system: Rattus norvegicus; test: Neurotoxicity in Sprague-Dawley rat assessed as limb tone score at 10 mg/kg, ip administered 30 mins prior to test (reference value: 3.3 +/- 0.6749); type: toxicity, organism-based; conditions: in vivo, 0.5 h

Sequence of Sodium-dependent noradrenaline transporter (P23975 whole entry): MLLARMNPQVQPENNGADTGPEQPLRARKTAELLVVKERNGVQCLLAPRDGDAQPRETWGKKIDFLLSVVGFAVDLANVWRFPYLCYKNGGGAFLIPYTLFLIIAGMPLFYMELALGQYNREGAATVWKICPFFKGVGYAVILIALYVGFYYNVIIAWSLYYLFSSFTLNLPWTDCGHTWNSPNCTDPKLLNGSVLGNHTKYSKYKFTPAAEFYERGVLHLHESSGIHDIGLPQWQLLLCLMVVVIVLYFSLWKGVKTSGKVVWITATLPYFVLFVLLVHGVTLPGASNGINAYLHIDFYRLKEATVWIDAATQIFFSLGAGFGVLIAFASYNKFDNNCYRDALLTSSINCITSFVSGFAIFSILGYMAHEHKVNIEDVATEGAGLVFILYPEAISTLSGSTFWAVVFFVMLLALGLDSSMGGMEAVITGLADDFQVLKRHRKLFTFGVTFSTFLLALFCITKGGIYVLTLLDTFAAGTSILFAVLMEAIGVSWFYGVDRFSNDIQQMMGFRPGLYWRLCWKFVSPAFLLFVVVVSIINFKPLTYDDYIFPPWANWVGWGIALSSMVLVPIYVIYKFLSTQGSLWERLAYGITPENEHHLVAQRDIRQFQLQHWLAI

Compound: [O-][S+](Cc1cccs1)C(c1ccccc1)c1ccccc1 (stereo not drawn)
- IC50 [1]: Not Active
- IC50 [2]: Not Active
- pIC50 [3]: 5.85
- Activity [4]: Non-Toxic
- Activity [5]: Non-Toxic
- Activity [6]: Non-Toxic
- Activity [7]: Non-Toxic
- Activity [8]: Non-Toxic
- Activity [9]: Non-Toxic
- Activity [10]: Non-Toxic
- Activity [11]: Non-Toxic
- Activity [12]: Non-Toxic
- Activity [13]: Non-Toxic
- Activity [14]: Non-Toxic
- Activity [15]: Non-Toxic
- Activity [16]: Non-Toxic
- Activity [17]: Non-Toxic
- Activity [18]: Non-Toxic
- Activity [19]: Non-Toxic
- Activity [20]: 1.9
- Activity [21]: 2.6
- Activity [22]: 3.2
- Activity [23]: 2.2
- Activity [24]: 3.4
- Activity [25]: 1.8
- Activity [26]: 1.4
- Activity [27]: 1.6
- Activity [28]: 3.5
